# Tested on: Fibroblast
# Test: Multiplex assay against human fibroblast
# Assay type: toxicity, cell-based
# Method in brief: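 Hoechst33342, BioTracker Green Microtubule Cytoskeleton Dye, MitoTracker Red and Annexin V Alexa Fluor 680 were added to live cells at seeding, and imaging on a CQ1 microscope at 37°C and 5% CO2 followed compound addition. Gating by CellPathfinder machine learning separated cells into Hoechst high-intensity objects or normal cells, then normal cells into healthy, pyknosed or fragmented nuclei, then pyknosed cells into mitotic or apoptotic. Per cents of healthy-nucleus cells are reported for the tubulin, mitochondrial-mass and membrane-permeability phenotypes.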
# [1] = 12 h, 1 µM, compound concentration 1 uM, replicate 1
# [2] = 12 h, 1 µM, compound concentration 1 uM, replicate 2
# [3] = 12 h, 10 µM, compound concentration 10 uM, replicate 1
# [4] = 12 h, 10 µM, compound concentration 10 uM, replicate 2
# [5] = 24 h, 1 µM, compound concentration 1 uM, replicate 1
# [6] = 24 h, 1 µM, compound concentration 1 uM, replicate 2
# [7] = 24 h, 10 µM, compound concentration 10 uM, replicate 1
# [8] = 24 h, 10 µM, compound concentration 10 uM, replicate 2
# [9] = 48 h, 1 µM, compound concentration 1 uM, replicate 1
# [10] = 48 h, 1 µM, compound concentration 1 uM, replicate 2
# [11] = 48 h, 10 µM, compound concentration 10 uM, replicate 1
# [12] = 48 h, 10 µM, compound concentration 10 uM, replicate 2
compound,measurement,setting,value
OCCCNc1cc(-c2ccnc(Nc3cccc(Cl)c3)n2)ccn1,Population Apoptotic (%),[1],58%
same,Population Fragmented Nuclei (%),[1],15%
same,Population Healthy Nuclei (%),[1],66%
same,Population Hoechst High Intensity Objects (%),[1],4%
same,Population Membrane Permeable-Phenotype (%),[1],0%
same,Population Mitochondria Different-Phenotype (%),[1],9%
same,Population Mitotic Cells (%),[1],41%
same,Population Normal (%),[1],95%
same,Population Pyknosed Nuclei (%),[1],18%
same,Population Tubulin-Different-Phenotype (%),[1],52%
same,Total Cell Count,[1],139
same,Population Apoptotic (%),[2],50%
same,Population Fragmented Nuclei (%),[2],21%
same,Population Healthy Nuclei (%),[2],53%
same,Population Hoechst High Intensity Objects (%),[2],6%
same,Population Membrane Permeable-Phenotype (%),[2],5%
same,Population Mitochondria Different-Phenotype (%),[2],13%
same,Population Mitotic Cells (%),[2],50%
same,Population Normal (%),[2],93%
same,Population Pyknosed Nuclei (%),[2],24%
same,Population Tubulin-Different-Phenotype (%),[2],47%
same,Total Cell Count,[2],138
same,Population Apoptotic (%),[3],61%
same,Population Fragmented Nuclei (%),[3],38%
same,Population Healthy Nuclei (%),[3],44%
same,Population Hoechst High Intensity Objects (%),[3],10%
same,Population Membrane Permeable-Phenotype (%),[3],9%
same,Population Mitochondria Different-Phenotype (%),[3],25%
same,Population Mitotic Cells (%),[3],38%
same,Population Normal (%),[3],89%
same,Population Pyknosed Nuclei (%),[3],17%
same,Population Tubulin-Different-Phenotype (%),[3],88%
same,Total Cell Count,[3],136
same,Population Apoptotic (%),[4],52%
same,Population Fragmented Nuclei (%),[4],65%
same,Population Healthy Nuclei (%),[4],24%
same,Population Hoechst High Intensity Objects (%),[4],6%
same,Population Membrane Permeable-Phenotype (%),[4],20%
same,Population Mitochondria Different-Phenotype (%),[4],11%
same,Population Mitotic Cells (%),[4],47%
same,Population Normal (%),[4],93%
same,Population Pyknosed Nuclei (%),[4],9%
same,Population Tubulin-Different-Phenotype (%),[4],84%
same,Total Cell Count,[4],227
same,Population Apoptotic (%),[5],56%
same,Population Fragmented Nuclei (%),[5],16%
same,Population Healthy Nuclei (%),[5],65%
same,Population Hoechst High Intensity Objects (%),[5],2%
same,Population Membrane Permeable-Phenotype (%),[5],1%
same,Population Mitochondria Different-Phenotype (%),[5],20%
same,Population Mitotic Cells (%),[5],43%
same,Population Normal (%),[5],97%
same,Population Pyknosed Nuclei (%),[5],17%
same,Population Tubulin-Different-Phenotype (%),[5],60%
same,Total Cell Count,[5],136
same,Population Apoptotic (%),[6],46%
same,Population Fragmented Nuclei (%),[6],29%
same,Population Healthy Nuclei (%),[6],48%
same,Population Hoechst High Intensity Objects (%),[6],3%
same,Population Membrane Permeable-Phenotype (%),[6],6%
same,Population Mitochondria Different-Phenotype (%),[6],10%
same,Population Mitotic Cells (%),[6],53%
same,Population Normal (%),[6],96%
same,Population Pyknosed Nuclei (%),[6],22%
same,Population Tubulin-Different-Phenotype (%),[6],55%
same,Total Cell Count,[6],139
same,Population Apoptotic (%),[7],80%
same,Population Fragmented Nuclei (%),[7],36%
same,Population Healthy Nuclei (%),[7],42%
same,Population Hoechst High Intensity Objects (%),[7],11%
same,Population Membrane Permeable-Phenotype (%),[7],7%
same,Population Mitochondria Different-Phenotype (%),[7],46%
same,Population Mitotic Cells (%),[7],20%
same,Population Normal (%),[7],88%
same,Population Pyknosed Nuclei (%),[7],20%
same,Population Tubulin-Different-Phenotype (%),[7],86%
same,Total Cell Count,[7],138
same,Population Fragmented Nuclei (%),[8],63%
same,Population Healthy Nuclei (%),[8],27%
same,Population Hoechst High Intensity Objects (%),[8],6%
same,Population Membrane Permeable-Phenotype (%),[8],12%
same,Population Mitochondria Different-Phenotype (%),[8],9%
same,Population Normal (%),[8],93%
same,Population Pyknosed Nuclei (%),[8],9%
same,Population Tubulin-Different-Phenotype (%),[8],80%
same,Total Cell Count,[8],218
same,Population Apoptotic (%),[9],46%
same,Population Fragmented Nuclei (%),[9],27%
same,Population Healthy Nuclei (%),[9],47%
same,Population Hoechst High Intensity Objects (%),[9],8%
same,Population Membrane Permeable-Phenotype (%),[9],1%
same,Population Mitochondria Different-Phenotype (%),[9],20%
same,Population Mitotic Cells (%),[9],53%
same,Population Normal (%),[9],91%
same,Population Pyknosed Nuclei (%),[9],25%
same,Population Tubulin-Different-Phenotype (%),[9],66%
same,Total Cell Count,[9],136
same,Population Apoptotic (%),[10],37%
same,Population Fragmented Nuclei (%),[10],36%
same,Population Healthy Nuclei (%),[10],30%
same,Population Hoechst High Intensity Objects (%),[10],7%
same,Population Membrane Permeable-Phenotype (%),[10],5%
same,Population Mitochondria Different-Phenotype (%),[10],24%
same,Population Mitotic Cells (%),[10],62%
same,Population Normal (%),[10],92%
same,Population Pyknosed Nuclei (%),[10],32%
same,Population Tubulin-Different-Phenotype (%),[10],45%
same,Total Cell Count,[10],132
same,Population Apoptotic (%),[11],91%
same,Population Fragmented Nuclei (%),[11],39%
same,Population Healthy Nuclei (%),[11],39%
same,Population Hoechst High Intensity Objects (%),[11],14%
same,Population Membrane Permeable-Phenotype (%),[11],15%
same,Population Mitochondria Different-Phenotype (%),[11],42%
same,Population Mitotic Cells (%),[11],8%
same,Population Normal (%),[11],85%
same,Population Pyknosed Nuclei (%),[11],21%
same,Population Tubulin-Different-Phenotype (%),[11],77%
same,Total Cell Count,[11],134
same,Population Apoptotic (%),[12],85%
same,Population Fragmented Nuclei (%),[12],58%
same,Population Healthy Nuclei (%),[12],30%
same,Population Hoechst High Intensity Objects (%),[12],6%
same,Population Membrane Permeable-Phenotype (%),[12],20%
same,Population Mitochondria Different-Phenotype (%),[12],20%
same,Population Mitotic Cells (%),[12],14%
same,Population Normal (%),[12],93%
same,Population Pyknosed Nuclei (%),[12],11%
same,Population Tubulin-Different-Phenotype (%),[12],64%
same,Total Cell Count,[12],192
